Assay results as given in ChEMBL document CHEMBL1135647, “New pyridobenzodiazepine derivatives: modifications of the basic side chain differentially modulate binding to dopamine (D(4.2), D(2L)) and serotonin (5-HT(2A)) receptors” (J Med Chem, 2002).

How the values were obtained:
D(4) dopamine receptor [1] = biological target: T1, D(4) dopamine receptor (Homo sapiens, UniProt P21917); assay: (§1) In vitro binding affinity at human cloned Dopamine receptor D4 expressed in Sf9 cell membranes
T1 sequence (P21917 whole entry): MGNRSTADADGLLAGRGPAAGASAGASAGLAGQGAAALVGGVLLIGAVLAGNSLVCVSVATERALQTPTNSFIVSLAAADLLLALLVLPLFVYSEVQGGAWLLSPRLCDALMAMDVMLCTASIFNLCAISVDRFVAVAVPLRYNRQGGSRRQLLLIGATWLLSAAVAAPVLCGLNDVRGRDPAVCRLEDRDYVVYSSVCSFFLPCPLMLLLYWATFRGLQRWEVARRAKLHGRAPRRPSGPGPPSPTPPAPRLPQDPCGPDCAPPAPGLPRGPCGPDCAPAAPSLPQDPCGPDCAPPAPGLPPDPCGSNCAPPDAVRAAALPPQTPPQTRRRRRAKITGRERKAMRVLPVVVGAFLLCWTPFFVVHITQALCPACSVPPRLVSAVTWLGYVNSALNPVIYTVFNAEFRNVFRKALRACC

[2] = biological target: T2, 5-hydroxytryptamine receptor 2A (Rattus norvegicus, UniProt P14842); assay: In vitro binding affinity at 5-hydroxytryptamine 2A receptor in rat cortical membrane; assay type: cell membranes
T2 sequence (P14842 whole entry): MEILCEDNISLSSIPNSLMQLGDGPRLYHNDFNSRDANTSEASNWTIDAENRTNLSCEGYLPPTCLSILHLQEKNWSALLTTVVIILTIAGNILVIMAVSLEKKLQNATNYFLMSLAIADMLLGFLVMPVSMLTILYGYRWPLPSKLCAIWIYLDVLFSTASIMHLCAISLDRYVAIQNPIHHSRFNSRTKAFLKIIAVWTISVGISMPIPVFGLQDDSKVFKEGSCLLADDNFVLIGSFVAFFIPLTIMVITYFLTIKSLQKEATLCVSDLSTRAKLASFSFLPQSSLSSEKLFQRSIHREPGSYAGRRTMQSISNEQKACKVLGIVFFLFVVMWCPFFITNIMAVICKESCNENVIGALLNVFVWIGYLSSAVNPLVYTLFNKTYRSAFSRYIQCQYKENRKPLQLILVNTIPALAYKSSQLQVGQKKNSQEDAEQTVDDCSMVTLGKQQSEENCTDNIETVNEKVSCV
Summary of the method: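 Frontal cortex membranes from female Wistar rats, stored at -80 °C. Incubated 30 min at 37 °C with 1 nM [3H]ketanserin; nonspecific binding with 10 µM methysergide; protein 2 mg/mL final. Filtered on PEI-presoaked GF/C and counted by scintillation. Nine concentrations in triplicate per curve, at least duplicate curves after a 10-6/10^-7 M prescreen. Ki by Cheng-Prusoff.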

[3] = biological target: T3, Adrenergic receptor alpha-1 (Rattus norvegicus, UniProt P15823+P23944+P43140); assay: In vitro binding affinity at Alpha-1 adrenergic receptor in rat cortical tissues
T3 sequence (P15823 whole entry): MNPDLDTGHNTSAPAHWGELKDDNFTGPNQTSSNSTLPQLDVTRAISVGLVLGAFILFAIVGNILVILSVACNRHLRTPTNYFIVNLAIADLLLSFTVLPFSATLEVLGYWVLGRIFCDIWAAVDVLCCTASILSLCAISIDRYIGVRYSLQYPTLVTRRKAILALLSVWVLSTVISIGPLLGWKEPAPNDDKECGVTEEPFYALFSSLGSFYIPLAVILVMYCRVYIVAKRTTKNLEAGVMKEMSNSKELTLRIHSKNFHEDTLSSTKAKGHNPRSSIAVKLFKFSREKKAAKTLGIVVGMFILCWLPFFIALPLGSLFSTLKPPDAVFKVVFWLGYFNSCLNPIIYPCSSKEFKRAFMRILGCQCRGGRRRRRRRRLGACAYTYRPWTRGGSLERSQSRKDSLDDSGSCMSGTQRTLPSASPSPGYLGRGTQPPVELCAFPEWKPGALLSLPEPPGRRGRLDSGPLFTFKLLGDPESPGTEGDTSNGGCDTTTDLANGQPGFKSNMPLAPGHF
T3 sequence (P23944 whole entry): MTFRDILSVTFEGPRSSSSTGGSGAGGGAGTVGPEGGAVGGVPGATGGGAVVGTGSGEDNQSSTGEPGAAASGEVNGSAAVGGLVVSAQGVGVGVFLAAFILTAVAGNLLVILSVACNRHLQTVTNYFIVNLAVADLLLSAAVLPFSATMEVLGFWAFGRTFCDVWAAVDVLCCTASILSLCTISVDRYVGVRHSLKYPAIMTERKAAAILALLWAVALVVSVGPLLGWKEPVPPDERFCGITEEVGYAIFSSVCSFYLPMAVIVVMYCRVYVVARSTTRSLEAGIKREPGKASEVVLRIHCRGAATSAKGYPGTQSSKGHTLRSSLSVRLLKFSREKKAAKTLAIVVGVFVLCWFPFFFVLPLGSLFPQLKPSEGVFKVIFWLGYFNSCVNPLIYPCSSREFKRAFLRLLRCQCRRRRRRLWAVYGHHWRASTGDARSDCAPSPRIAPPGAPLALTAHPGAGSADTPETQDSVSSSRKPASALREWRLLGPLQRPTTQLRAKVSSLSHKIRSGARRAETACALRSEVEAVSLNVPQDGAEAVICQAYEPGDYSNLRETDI
T3 sequence (P43140 whole entry): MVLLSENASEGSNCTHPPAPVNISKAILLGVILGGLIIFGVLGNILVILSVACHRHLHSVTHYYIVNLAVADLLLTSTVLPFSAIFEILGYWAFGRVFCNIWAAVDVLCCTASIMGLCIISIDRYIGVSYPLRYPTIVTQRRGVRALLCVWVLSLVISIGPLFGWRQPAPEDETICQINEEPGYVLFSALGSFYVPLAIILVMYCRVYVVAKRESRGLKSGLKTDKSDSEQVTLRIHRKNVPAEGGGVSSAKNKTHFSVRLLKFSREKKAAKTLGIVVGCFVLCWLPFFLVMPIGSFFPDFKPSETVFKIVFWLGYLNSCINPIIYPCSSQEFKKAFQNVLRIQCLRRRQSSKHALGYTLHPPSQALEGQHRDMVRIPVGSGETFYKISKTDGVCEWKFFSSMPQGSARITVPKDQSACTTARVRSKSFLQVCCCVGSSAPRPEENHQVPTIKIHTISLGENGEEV

[4] = biological target: T2, 5-hydroxytryptamine receptor 2A; assay: In vitro binding affinity at serotonin 5-hydroxytryptamine 2A receptor in rat cortical membrane; assay type: cell membranes
D(4) dopamine receptor [5] = biological target: T1, D(4) dopamine receptor; assay: as §1; remark: listed apart in the source
Summary of the method: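 Sf9 membranes expressing human cloned D4.2, in 50 mM Tris-HCl pH 7.4 with 5 mM MgCl2, 5 mM EDTA, 5 mM KCl and 1.5 mM CaCl2. […] Filtration on GF/C. Six to nine concentrations in duplicate. Ki by Cheng-Prusoff.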

Mus musculus [6] = assay: Percentage of total immobility time after an intraperitoneal dose of 16 (mg/kg) in porsolt's test in mice; assay type: functional
Rattus norvegicus [7] = assay: Compound was evaluated in paw test for the forelimb retraction in rat at effective dose of 20 (mg/kg); assay type: functional
Mus musculus [8] = assay: Percentage of total immobility time after an intraperitoneal dose of 8 (mg/kg) in porsolt's test in mice; assay type: functional
Rattus norvegicus [9] = species: Rattus norvegicus; assay: Compound was evaluated in paw test for the hindlimb retraction in rat
Mus musculus [10] = assay: Percentage of total immobility time after an intraperitoneal dose of 4 (mg/kg) in porsolt's test in mice; assay type: functional
Mus musculus [11] = assay: Percentage of total immobility time after an intraperitoneal dose of 8 (mg/kg) in porsolt's test; assay type: functional
Summary of the method: (§2)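 Forced swimming (Porsolt) test in mice, with the compound given i.p. Immobility time was expressed as a percentage of the total immobility time of vehicle-treated animals. Significance was assessed against saline by Mann-Whitney U test, or against vehicle by analysis of variance with post hoc tests.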

Mus musculus [12] = assay: Percentage of total immobility time after an intraperitoneal dose of 4 (mg/kg) in porsolt's test; assay type: functional; summary of the method: as §2
Rattus norvegicus [13] = assay: Compound was evaluated in paw test for the hindlimb retraction at effective dose of 5 (mg/kg); assay type: functional
Mus musculus [14] = assay: Percentage of total immobility time after an intraperitoneal dose of 16 (mg/kg) in porsolt's test; assay type: functional; summary of the method: as §2
Rattus norvegicus [15] = assay: Compound was evaluated in paw test for the forelimb retraction at effective dose of 20 (mg/kg); assay type: functional
Mus musculus [16] = assay: Percentage of total immobility time after an intraperitoneal dose of 30 (mg/kg) in porsolt's test; assay type: functional
Mus musculus [17] = assay: Percentage of total immobility time after an intraperitoneal dose of 7.5 (mg/kg) in porsolt's test; assay type: functional
Mus musculus [18] = assay: Percentage of total immobility time after an intraperitoneal dose of 15 (mg/kg) in porsolt's test

| SMILES | Ki (D(4) dopamine receptor [1]) [nM] | Ki [2] [nM] | Ki [3] [nM] | also measured |
| --- | --- | --- | --- | --- |
| Clc1ccc2c(c1)C(N1CCN(Cc3ccccc3)CC1)=Nc1cccnc1N2 | 109 | > 1000 | > 1000 | – |
| Clc1ccc2c(c1)C(NCCc1ccccn1)=Nc1cccnc1N2 | > 1000 | – | > 1000 | – |
| Clc1ccc2c(c1)C(NC1CC3CCC(C1)N3Cc1ccccc1)=Nc1cccnc1N2 (stereo not given) | – | 36 | – | – |
| Cc1ccc2c(c1)C(NC1CC3CCC(C1)N3Cc1ccccc1)=Nc1cccnc1N2 (stereo not given) | 131 | 34 | – | – |
| Cc1ccc2c(c1)C(N1CCN(c3cccc(C(F)(F)F)c3)CC1)=Nc1cccnc1N2 | > 1000 | > 1000 | > 1000 | – |
| Cc1ccc2c(c1)C(N1CCN(c3cccc(Cl)c3)CC1)=Nc1cccnc1N2 | > 1000 | > 1000 | > 1000 | – |
| Cc1ccc2c(c1)C(N1CCN(Cc3ccccc3)CC1)=Nc1cccnc1N2 | 183 | > 1000 | > 1000 | – |
| Cc1ccc2c(c1)C(NCCc1ccccn1)=Nc1cccnc1N2 | > 1000 | – | – | – |
| Clc1ccc2c(c1)C(NC1CCN(Cc3ccccc3)CC1)=Nc1cccnc1N2 | 89 | 81 | 163 | – |
| Clc1ccc2c(c1)C(N1CCN(c3ccccc3)CC1)=Nc1cccnc1N2 | > 1000 | > 1000 | > 1000 | – |
| Cc1ccc2c(c1)C(NCCC1CCCN1C)=Nc1cccnc1N2 (stereo not given) | > 1000 | > 1000 | – | – |
| Clc1cccc(N2CCN(C3=Nc4cccnc4Nc4ccc(Cl)cc43)CC2)c1 | > 1000 | > 1000 | – | – |
| Clc1ccc2c(c1)C(NCCN1CCCCC1)=Nc1cccnc1N2 | > 1000 | 357 | 63 | – |
| Cc1ccc2c(c1)C(NCCN1CCOCC1)=Nc1cccnc1N2 | > 1000 | > 1000 | – | – |
| CN(C)CCCNC1=Nc2cccnc2Nc2ccc(Cl)cc21 | > 1000 | – | > 1000 | – |
| CN1CCN(C2=Nc3cc(Cl)ccc3Nc3ccccc32)CC1 [CLOZAPINE] | – | – | – | Immobility (Mus musculus [11]): 103%; Retraction time (Rattus norvegicus [7]): 1.1 s; Immobility (Mus musculus [12]): 95%; Retraction time (Rattus norvegicus [13]): 30 s; Immobility (Mus musculus [14]): 139% |
| O=C(CCCN1CCC(O)(c2ccc(Cl)cc2)CC1)c1ccc(F)cc1 [HALOPERIDOL] | – | – | – | Retraction time (Rattus norvegicus [15]): 22.5 s; Retraction time (Rattus norvegicus [13]): 30 s |
| CN(C)CCCN1c2ccccc2CCc2ccccc21 [IMIPRAMINE] | – | – | – | Immobility (Mus musculus [16]): 70%; Immobility (Mus musculus [17]): 98%; Immobility (Mus musculus [18]): 45% |

The next lines start with results.

| Ki (D(4) dopamine receptor [1]) [nM] | Ki [2] [nM] | Ki [3] [nM] | SMILES | also measured |
| --- | --- | --- | --- | --- |
| 341 | 250 | – | Clc1ccc2c(c1)C(NCCN1CCCC1)=Nc1cccnc1N2 | – |
| 163 | – | > 1000 | CN1CCCN(C2=Nc3cccnc3Nc3ccc(Cl)cc32)CC1 | Ki [4]: 164 nM |
| 48 | 34 | – | Clc1ccc2c(c1)C(N1CCN(C3CCCCC3)CC1)=Nc1cccnc1N2 | – |
| 84 | 33 | – | Cc1ccc2c(c1)C(N1CCN(C3CCCCC3)CC1)=Nc1cccnc1N2 | – |
| > 1000 | 150 | > 1000 | Cc1ccc2c(c1)C(NCCN(C)C)=Nc1cccnc1N2 | – |
| – | > 1000 | > 1000 | Cc1ccc2c(c1)C(N1CCN(c3ccccc3)CC1)=Nc1cccnc1N2 | Ki (D(4) dopamine receptor [5]): > 1000 nM |
| > 1000 | > 1000 | > 1000 | Cc1ccc2c(c1)C(NCCCN(C)C)=Nc1cccnc1N2 | – |
| 510 | 132 | 18 | Cc1ccc2c(c1)C(NC1CCN(C)CC1)=Nc1cccnc1N2 | – |
| 393 | 123 | – | CN1CCC(NC2=Nc3cccnc3Nc3ccc(Cl)cc32)CC1 | – |
| 356 | 303 | – | Cc1ccc2c(c1)C(N1CCCN(C)CC1)=Nc1cccnc1N2 | – |
| > 1000 | > 1000 | > 1000 | FC(F)(F)c1cccc(N2CCN(C3=Nc4cccnc4Nc4ccc(Cl)cc43)CC2)c1 | – |
| 46 | 48 | 100 | Cc1ccc2c(c1)C(NC1CCN(Cc3ccccc3)CC1)=Nc1cccnc1N2 | – |
| 37 | 36 | 172 | Cc1ccc2c(c1)C(N1CCN(CCc3ccccc3)CC1)=Nc1cccnc1N2 | – |
| > 1000 | – | > 1000 | Clc1ccc2c(c1)C(NCCN1CCOCC1)=Nc1cccnc1N2 | – |
| 40 | 103 | 367 | Clc1ccc2c(c1)C(N1CCN(CCc3ccccc3)CC1)=Nc1cccnc1N2 | Immobility (Mus musculus [6]): 49%; Retraction time (Rattus norvegicus [7]): 1 s; Immobility (Mus musculus [8]): 36%; Retraction time (Rattus norvegicus [9]): 2.5 s; Immobility (Mus musculus [10]): 52% |
| 36 | – | 108 | Cc1ccc2c(c1)C(N1CCN(C)CC1)=Nc1cccnc1N2 | Ki [4]: 37 nM |
| 24 | – | 79 | CN1CCN(C2=Nc3cccnc3Nc3ccc(Cl)cc32)CC1 | Ki [4]: 35 nM |
